One compound from ChEMBL document CHEMBL2169863, “Discovery, structure-activity relationship, and biological evaluation of noninhibitory small molecule chaperones of glucocerebrosidase” (J Med Chem, 2012) can be followed below.

Data set [1] relates to Liver. In words: Half life in C57BL/6 mouse liver at 50 mg/kg, ip. Format: ADME, organism-based. Also on record: dose 50 mg/kg, route intraperitoneal. To be noted: in vivo. The procedure, abridged: (§1)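 Male C57BL/6 mice, 18−26 g, given a single ip dose of 50 mpk in 20% PEG 400 + 80% (20% HP-β-CD). Plasma, brain and liver were sampled, and brain and liver were homogenized in 3 volumes of PBS pH 7.4 (dilution factor 4). Analysis was by LC−MS/MS. Mean profiles N = 3.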

Data set [2] concerns the target T1, Lysosomal acid glucosylceramidase (Homo sapiens, UniProt P04062).
T1 sequence (P04062 whole entry): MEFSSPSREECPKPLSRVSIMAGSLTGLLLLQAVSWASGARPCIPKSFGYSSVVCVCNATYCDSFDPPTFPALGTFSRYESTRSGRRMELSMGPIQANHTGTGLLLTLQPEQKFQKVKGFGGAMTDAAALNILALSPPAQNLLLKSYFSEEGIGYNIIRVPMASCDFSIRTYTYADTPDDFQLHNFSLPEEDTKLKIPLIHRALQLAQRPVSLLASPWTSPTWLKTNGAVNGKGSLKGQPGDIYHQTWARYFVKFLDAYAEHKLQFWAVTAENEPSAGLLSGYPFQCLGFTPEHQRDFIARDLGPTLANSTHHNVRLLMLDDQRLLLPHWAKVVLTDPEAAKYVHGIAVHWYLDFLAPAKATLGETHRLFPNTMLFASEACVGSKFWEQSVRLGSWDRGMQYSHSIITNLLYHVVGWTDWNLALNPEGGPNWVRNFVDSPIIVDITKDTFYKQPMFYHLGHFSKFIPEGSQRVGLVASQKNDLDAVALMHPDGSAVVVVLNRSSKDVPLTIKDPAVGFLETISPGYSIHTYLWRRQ
The data set is described as follows: (§2) Binding affinity to NT-647 labeled glucocerebrosidase by microscale thermophoretic analysis. As to conditions: read-out: Kd(app). The procedure, abridged:
(§3)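 NT-647-labeled glucocerebrosidase at ~20 nM in 50 mM phosphate pH 7.2, 0.05% Tween-20. It was mixed 1:1 with a 16-point DMSO dilution series and incubated 15 min at room temperature before capillary microscale thermophoresis. Apparent K_d was taken from the dose-dependent fluorescence change.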
(Microscale thermophoresis detects binding through changes in fluorescence in a small temperature gradient.)

The target of data set [3] is T2, Lysosomal acid glucosylceramidase (Homo sapiens) (UniProt P04062).
T2 sequence (whole entry): T1 sequence (P04062 whole entry)
Described as §2. The procedure, abridged:
as §3

Data set [4] relates to T3, Lysosomal acid glucosylceramidase (Homo sapiens), P04062 [N409S].
T3 sequence (whole entry): T1 sequence (P04062 whole entry) with N409S
In words: Activation of glucocerebrosidase N370S mutant in Gaucher patient spleen homogenates using 4-methylumbelliferone-Glc as substrate assessed as half-maximal activation concentration incubated for 5 mins prior to substrate addition measured after 30 to 45 mins by fluorimetric analysis. The format is tissue-based. In a few lines: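 Spleen homogenate (27 μg final) in pH 5 citrate/phosphate buffer with KCl, NaCl, MgCl₂ and 0.01% Tween-20. Compound was titrated 0.5 nM to 58 μM and preincubated 5 min at room temperature. Reaction used 1 mM 4MU-Glc for 30−45 min at 37 °C and was stopped with NaOH/glycine pH 10. Read-out was fluorescence at Ex 365/Em 440 nm. AC₅₀ is the average of N = 2.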

For data set [5], the target named is T2, Lysosomal acid glucosylceramidase (Homo sapiens). The data set is described as follows: Activation of wild type glucocerebrosidase translocation to lysosome in human dermal fibroblast incubated for 6 days by LAMP2 colocalization-based laser scanning confocal microscopic analysis relative to vehicle-treated control.
Data set [6] is described as follows: Cytotoxicity against human dermal fibroblasts expressing wild type GCase at 5 uM after 6 days. To be noted: fibroblast, 144 h. The format is cell-based. In a few lines:
(§4)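 Fibroblasts of the stated genotype were seeded at 5000 cells/well. After 1 day they were switched to OPTI-MEM with 5% FBS and treated 6 days with compound. Viability was read by CellTiter-Glo luminescence on a parallel plate.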

Data set [7] deals with Lysosomal alpha-glucosidase (Homo sapiens) (UniProt P10253). In words: Activation of alpha-glucosidase using 4-MU-alpha-glucose as substrate.
In data set [8] the test system is Liver. The data set is described as follows: Cmax in C57BL/6 mouse liver at 50 mg/kg, ip. Format: ADME, organism-based. To be noted: in vivo. Set-up: dose 50 mg/kg, route intraperitoneal. In a few lines: as §1
The nature of data set [9]: Cytotoxicity against human dermal fibroblasts expressing GCase L444P/L444P mutant at 5 uM after 6 days. The format is cell-based. To be noted: fibroblast, 144 h. In a few lines: as §4
Data set [10] concerns T3, Lysosomal acid glucosylceramidase (Homo sapiens), P04062 [N409S]. The data set is described as follows: Activation of Glucocerebrosidase N370S/N370S mutant translocation to lysosome in Gaucher patient dermal fibroblasts at 5 uM incubated for 6 days by LAMP2 colocalization-based laser scanning confocal microscopic analysis relative to vehicle-treated control. The procedure, abridged:
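N370S/N370S Gaucher dermal fibroblasts were treated 6 days at 1, 5 or 25 μM, with DMSO vehicle control. Cells were fixed in 3% paraformaldehyde, permeabilized with Triton-X and stained with anti-GCase R386 (Alexa555), anti-LAMP-2 (Alexa488) and DAPI. Confocal imaging used constant laser settings, scoring GCase/LAMP-2 colocalization.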

Positions count from the first letter of the chain named. Calls of active or inactive are those of the source. Unless noted, the rule behind the calls is not given here.

In the case of `C#Cc1ccc(NC(=O)c2cnn3c(C)cc(C)nc23)cc1`, the t1/2 in the data set with Liver [1] is 28.9 h. The Kd in [2] was 9 µM. Moreover, the Activity result is “Dose-dependent effect” in data set [3], 0.36 µM in [4], “Non-toxic” in [6] and “Non-toxic” in data set [9]. Moreover, the outcome in data set [5] and in data set [10] was Active. In data set [7], the outcome was inactive. The concentration in the data set with Liver [8] peaked (Cmax) at 17.3 µM.
